ChEMBL document CHEMBL5303300, “EUbOPEN Chemogenomics Library - Multiplex” (2023)
Where “and” joins values, the source holds several entries; their conditions need not be identical. Equal values may be shown once.

Experiments:
U2OS = assay: Multiplex assay against U2OS; type: toxicity, cell-based; details: human, number of replicates 2
Method in brief: (§1)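 Live cells carried four stains from seeding: Hoechst33342, BioTracker Green Microtubule Cytoskeleton Dye, MitoTracker Red and Annexin V Alexa Fluor 680. They were imaged on a CQ1 microscope at 37°C and 5% CO2 after compound addition. Using CellPathfinder machine-learning gating, cells were split into Hoechst high-intensity objects or normal cells, normal cells into healthy, pyknosed or fragmented nuclei, and pyknosed cells into mitotic or apoptotic; tubulin, mitochondrial-mass and membrane-permeability phenotypes are per cents of healthy-nucleus cells.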

HEK-293T = assay: Multiplex assay against HEK293T; type: toxicity, cell-based; details: human, number of replicates 2; method in brief: as §1
[1] = 24 h, 10 µM, compound concentration 10 uM
[2] = 48 h, 1 µM, compound concentration 1 uM
[3] = 48 h, 10 µM, compound concentration 10 uM
[4] = 12 h, 1 µM, compound concentration 1 uM
[5] = 12 h, 10 µM, compound concentration 10 uM
[6] = 24 h, 1 µM, compound concentration 1 uM

## Cn1c(Nc2c(Cl)cccc2Cl)nc2ccc3nc[nH]c(=O)c3c21
U2OS; [1]
  Population Apoptotic (%): 75% and 45%
  Population Healthy Nuclei (%): 55% and 78%
  Population Hoechst High Intensity Objects (%): 1% and 0%
  Population Membrane Permeable-Phenotype (%): 2%
  Population Mitochondria Different-Phenotype (%): 0%
  Population Mitotic Cells (%): 25% and 54%
  Population Normal (%): 98% and 100%
  Population Pyknosed Nuclei (%): 11% and 13%
  Population Tubulin-Different-Phenotype (%): 68% and 77%
U2OS; [2]
  Population Apoptotic (%): 56% and 75%
  Population Healthy Nuclei (%): 58% and 89%
  Population Hoechst High Intensity Objects (%): 0%
  Population Membrane Permeable-Phenotype (%): 0% and 1%
  Population Mitochondria Different-Phenotype (%): 0%
  Population Mitotic Cells (%): 43% and 25%
  Population Normal (%): 100% and 99%
  Population Pyknosed Nuclei (%): 20% and 7%
  Population Tubulin-Different-Phenotype (%): 100% and 97%
U2OS; [3]
  Population Apoptotic (%): 75% and 67%
  Population Healthy Nuclei (%): 21% and 58%
  Population Hoechst High Intensity Objects (%): 1% and 0%
  Population Membrane Permeable-Phenotype (%): 5% and 10%
  Population Mitochondria Different-Phenotype (%): 5% and 2%
  Population Mitotic Cells (%): 24% and 32%
  Population Normal (%): 98% and 99%
  Population Pyknosed Nuclei (%): 34% and 28%
  Population Tubulin-Different-Phenotype (%): 61% and 74%
HEK-293T; [4]
  Population Apoptotic (%): 65% and 53%
  Population Fragmented Nuclei (%): 4% and 5%
  Population Healthy Nuclei (%): 77% and 80%
  Population Hoechst High Intensity Objects (%): 16% and 8%
  Population Membrane Permeable-Phenotype (%): 5% and 2%
  Population Mitochondria Different-Phenotype (%): 17% and 11%
  Population Mitotic Cells (%): 34% and 46%
  Population Normal (%): 84% and 91%
  Population Pyknosed Nuclei (%): 18% and 14%
  Population Tubulin-Different-Phenotype (%): 41% and 37%
  Total Cell Count: 450 and 596
HEK-293T; [5]
  Population Apoptotic (%): 29% and 35%
  Population Fragmented Nuclei (%): 1%
  Population Healthy Nuclei (%): 81% and 86%
  Population Hoechst High Intensity Objects (%): 4% and 5%
  Population Membrane Permeable-Phenotype (%): 1% and 2%
  Population Mitochondria Different-Phenotype (%): 17% and 12%
  Population Mitotic Cells (%): 70% and 64%
  Population Normal (%): 95% and 94%
  Population Pyknosed Nuclei (%): 16% and 11%
  Population Tubulin-Different-Phenotype (%): 40% and 36%
  Total Cell Count: 676 and 839
HEK-293T; [6]
  Population Apoptotic (%): 72% and 39%
  Population Fragmented Nuclei (%): 7% and 10%
  Population Healthy Nuclei (%): 78% and 79%
  Population Hoechst High Intensity Objects (%): 10% and 7%
  Population Membrane Permeable-Phenotype (%): 2%
  Population Mitochondria Different-Phenotype (%): 6% and 1%
  Population Mitotic Cells (%): 27% and 60%
  Population Normal (%): 89% and 92%
  Population Pyknosed Nuclei (%): 14% and 10%
  Population Tubulin-Different-Phenotype (%): 24% and 13%
  Total Cell Count: 675 and 1010
HEK-293T; [1]
  Population Apoptotic (%): 21% and 17%
  Population Fragmented Nuclei (%): 2%
  Population Healthy Nuclei (%): 85% and 81%
  Population Hoechst High Intensity Objects (%): 3%
  Population Membrane Permeable-Phenotype (%): 2%
  Population Mitochondria Different-Phenotype (%): 4% and 3%
  Population Mitotic Cells (%): 78% and 82%
  Population Normal (%): 96%
  Population Pyknosed Nuclei (%): 12% and 15%
  Population Tubulin-Different-Phenotype (%): 16% and 18%
  Total Cell Count: 1151 and 1278
HEK-293T; [2]
  Population Apoptotic (%): 36% and 15%
  Population Fragmented Nuclei (%): 12% and 15%
  Population Healthy Nuclei (%): 81% and 80%
  Population Hoechst High Intensity Objects (%): 10% and 8%
  Population Membrane Permeable-Phenotype (%): 2% and 3%
  Population Mitochondria Different-Phenotype (%): 1% and 0%
  Population Mitotic Cells (%): 63% and 84%
  Population Normal (%): 89% and 91%
  Population Pyknosed Nuclei (%): 5% and 4%
  Population Tubulin-Different-Phenotype (%): 4% and 5%
  Total Cell Count: 1439 and 2070
HEK-293T; [3]
  Population Apoptotic (%): 19% and 27%
  Population Fragmented Nuclei (%): 4%
  Population Healthy Nuclei (%): 79% and 76%
  Population Hoechst High Intensity Objects (%): 3%
  Population Membrane Permeable-Phenotype (%): 4%
  Population Mitochondria Different-Phenotype (%): 3%
  Population Mitotic Cells (%): 80% and 72%
  Population Normal (%): 96%
  Population Pyknosed Nuclei (%): 16% and 18%
  Population Tubulin-Different-Phenotype (%): 16% and 24%
  Total Cell Count: 1576 and 1527
